From ChEMBL document CHEMBL1821590, “Novel dihydropyrimidines and its pyrazole derivatives: synthesis and pharmacological screening” (Eur J Med Chem, 2011)
Values after ≈ are worked out from the molar mass of the structure shown.

Tested on: not listed separately
Test: Antioxidant activity assessed as nitric oxide radical scavenging activity after 150 mins
Format: functional
Conditions: not given
In short: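 10 mM sodium nitroprusside (4 mL), PBS pH 7.4 (1 mL) and sample or ascorbic acid in DMSO (1 mL, 12.5–100 µg/mL), incubated 150 min at 25 °C. Nitrite detected with sulphanilic acid (5 min) then naphthylethylenediamine (30 min, diffused light). Read at […]. Triplicate. % inhibition = [1 − (Vt/Vc)] × 100. IC50 derived from it.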

Q: With `CSc1nc(-c2ccccc2O)c(C#N)c(=O)n1C` as the compound, how does the IC50 read?
A: 58 µg/mL (≈ 212 µM)

Tested on: not listed separately
Test: Antioxidant activity assessed as hydrogen peroxide scavenging activity after 10 mins
Format: functional
Conditions: not given
In short: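 H2O2 (20 mM) in PBS pH 7.4. 1 mL of sample or ascorbic acid in methanol (12.5–100 µg/mL) added to 2 mL H2O2 solution. A230 read after 10 min. % inhibition = [1 − (Vt/Vc)] × 100. Triplicate, averaged. IC50 derived from % inhibition across concentrations.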

Q: With `CSc1nc(-c2ccccc2O)c(C#N)c(=O)n1C` as the compound, how does the IC50 read?
A: 39 µg/mL (≈ 143 µM)

Tested on: not listed separately
Test: Antioxidant activity assessed as inhibition of lipid peroxidation using egg lecithin liposomes incubated for 1 hr
Format: functional
Conditions: not given
In short: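 Egg lecithin (3 mg/mL, phosphate buffer pH 7.4) sonicated 10 min to form liposomes. Sample or ascorbic acid (12.5–100 µg/mL) added. Peroxidation induced with FeCl3 and L-ascorbic acid, 1 h at 37 °C. Stopped with HCl/TCA/TBA/BHA, boiled 15 min, centrifuged, supernatant read at 532 nm. Triplicate. % inhibition vs control. IC50 derived.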

Q: With `CSc1nc(-c2ccccc2O)c(C#N)c(=O)n1C` as the compound, how does the IC50 read?
A: 44 µg/mL (≈ 161 µM)

Tested on: not listed separately
Test: Antioxidant activity assessed as potassium ferricyanide ion reducing power after 20 mins
Format: functional
Conditions: not given
In short: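 Oyaizu method. Samples or ascorbic acid in DMF (12.5–100 µg/mL) mixed with 0.2 M phosphate buffer pH 6.6 and 1% potassium ferricyanide, 20 min at 50 °C. 10% TCA added, centrifuged. Supernatant mixed with water and 0.1% FeCl3, read at 700 nm. % = [(Vt/Vc) − 1] × 100. IC50 derived.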

Q: Which IC50 does the source give for `CSc1nc(-c2ccccc2O)c(C#N)c(=O)n1C` here?
A: 52 µg/mL (≈ 190 µM)

Tested on: not listed separately
Test: Antiinflammatory activity assessed as inhibition of albumin denaturation at 100 ug/ml by UV-visible spectrophotometry
Format: functional
Conditions: not given
In short: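 Compounds dissolved in minimal DMF, diluted in PBS pH 7.4 (final DMF <2.5%). 1 mL test solution (100 µg/mL) plus 1 mL 1% albumin in PBS, 15 min at 27 ± 1 °C, then heated 10 min at 60 ± 1 °C. After cooling, turbidity read at 660 nm. % inhibition = [(Vt/Vc) − 1] × 100 against a no-drug control. Triplicate, averaged. Diclofenac standard.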

Q: With `CSc1nc(-c2ccccc2O)c(C#N)c(=O)n1C` as the compound, how does the inhibition read?
A: 51.9%

Tested on: Metaphire posthuma
Test: Anthelmintic activity against Pheretima posthuma assessed as time taken for complete parasite paralysis at 0.1% w/v
Format: functional
Conditions: not given
In short: (§1)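 Earthworms (Pheretima posthuma) exposed to test solutions at 0.1, 0.2 and 0.5% w/v; time in minutes to complete paralysis (worms motionless) recorded. Albendazole as standard. Mean of three determinations ± S.D.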

Q: Which Time does the source give for `CSc1nc(-c2ccccc2O)c(C#N)c(=O)n1C` here?
A: 40.28 min

Tested on: Metaphire posthuma
Test: Anthelmintic activity against Pheretima posthuma assessed as time taken for complete parasite paralysis at 0.2% w/v
Format: functional
Conditions: not given
In short: as §1

Q: Which Time does the source give for `CSc1nc(-c2ccccc2O)c(C#N)c(=O)n1C` here?
A: 39.46 min

Tested on: Metaphire posthuma
Test: Anthelmintic activity against Pheretima posthuma assessed as time taken for complete parasite paralysis at 0.5% w/v
Format: functional
Conditions: not given
In short: as §1

Q: For `CSc1nc(-c2ccccc2O)c(C#N)c(=O)n1C`, which Time is on record?
A: 35.14 min

Tested on: Metaphire posthuma
Test: Anthelmintic activity against Pheretima posthuma assessed as time taken for parasite death at 0.1% w/v
Format: functional
Conditions: not given
In short: (§2)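 Earthworms (Pheretima posthuma, spelled Perituma posthuma in text) exposed to test compounds at 0.1, 0.2 and 0.5% w/v. Albendazole served as standard, with an untreated control. Paralysis was recorded as the time until worms became motionless, then time to death was recorded, in minutes. Each value is the mean of three determinations with S.D.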

Q: Which Time does the source give for `CSc1nc(-c2ccccc2O)c(C#N)c(=O)n1C` here?
A: 50.82 min

Tested on: Metaphire posthuma
Test: Anthelmintic activity against Pheretima posthuma assessed as time taken for parasite death at 0.2% w/v
Format: functional
Conditions: not given
In short: as §2

Q: With `CSc1nc(-c2ccccc2O)c(C#N)c(=O)n1C` as the compound, how does the Time read?
A: 48.34 min

Tested on: Metaphire posthuma
Test: Anthelmintic activity against Pheretima posthuma assessed as time taken for parasite death at 0.5% w/v
Format: functional
Conditions: not given
In short: as §2

Q: With `CSc1nc(-c2ccccc2O)c(C#N)c(=O)n1C` as the compound, how does the Time read?
A: 45.3 min

Tested on: Escherichia coli
Test: Antimicrobial activity against Escherichia coli at 25 ug/ml by agar plate diffusion technique
Format: functional
Conditions: read-out: IZ
In short: (§3)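 Agar plate diffusion against E. coli, P. aeruginosa, S. aureus and B. subtilis, with compounds at 25, 50 and 100 µg/mL. Streptomycin as standard.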

Q: With `CSc1nc(-c2ccccc2O)c(C#N)c(=O)n1C` as the compound, how does the zone of inhibition at 25 µg/mL read?
A: 6.25 mm

Tested on: Escherichia coli
Test: Antimicrobial activity against Escherichia coli at 50 ug/ml by agar plate diffusion technique
Format: functional
Conditions: read-out: IZ
In short: as §3

Q: Which zone of inhibition at 50 µg/mL does the source give for `CSc1nc(-c2ccccc2O)c(C#N)c(=O)n1C` here?
A: 9.16 mm

Tested on: Escherichia coli
Test: Antimicrobial activity against Escherichia coli at 100 ug/ml by agar plate diffusion technique
Format: functional
Conditions: read-out: IZ
In short: as §3

Q: For `CSc1nc(-c2ccccc2O)c(C#N)c(=O)n1C`, which zone of inhibition at 100 µg/mL is on record?
A: 11.3 mm

Tested on: Pseudomonas aeruginosa
Test: Antimicrobial activity against Pseudomonas aeruginosa at 25 ug/ml by agar plate diffusion technique
Format: functional
Conditions: read-out: IZ
In short: as §3

Q: For `CSc1nc(-c2ccccc2O)c(C#N)c(=O)n1C`, which zone of inhibition at 25 µg/mL is on record?
A: 6.36 mm

Tested on: Pseudomonas aeruginosa
Test: Antimicrobial activity against Pseudomonas aeruginosa at 50 ug/ml by agar plate diffusion technique
Format: functional
Conditions: read-out: IZ
In short: as §3

Q: Which zone of inhibition at 50 µg/mL does the source give for `CSc1nc(-c2ccccc2O)c(C#N)c(=O)n1C` here?
A: 8.16 mm

Tested on: Pseudomonas aeruginosa
Test: Antimicrobial activity against Pseudomonas aeruginosa at 100 ug/ml by agar plate diffusion technique
Format: functional
Conditions: read-out: IZ
In short: as §3

Q: Which zone of inhibition at 100 µg/mL does the source give for `CSc1nc(-c2ccccc2O)c(C#N)c(=O)n1C` here?
A: 10.8 mm

Tested on: Bacillus subtilis
Test: Antimicrobial activity against Bacillus subtilis at 25 ug/ml by agar plate diffusion technique
Format: functional
Conditions: read-out: IZ
In short: as §3

Q: With `CSc1nc(-c2ccccc2O)c(C#N)c(=O)n1C` as the compound, how does the zone of inhibition at 25 µg/mL read?
A: 12.8 mm

Tested on: Bacillus subtilis
Test: Antimicrobial activity against Bacillus subtilis at 50 ug/ml by agar plate diffusion technique
Format: functional
Conditions: read-out: IZ
In short: as §3

Q: For `CSc1nc(-c2ccccc2O)c(C#N)c(=O)n1C`, which zone of inhibition at 50 µg/mL is on record?
A: 16.9 mm

Tested on: Bacillus subtilis
Test: Antimicrobial activity against Bacillus subtilis at 100 ug/ml by agar plate diffusion technique
Format: functional
Conditions: read-out: IZ
In short: as §3

Q: For `CSc1nc(-c2ccccc2O)c(C#N)c(=O)n1C`, which zone of inhibition at 100 µg/mL is on record?
A: 25.5 mm

Tested on: Staphylococcus aureus
Test: Antimicrobial activity against Staphylococcus aureus at 25 ug/ml by agar plate diffusion technique
Format: functional
Conditions: read-out: IZ
In short: as §3

Q: Which zone of inhibition at 25 µg/mL does the source give for `CSc1nc(-c2ccccc2O)c(C#N)c(=O)n1C` here?
A: 8.14 mm

Tested on: Staphylococcus aureus
Test: Antimicrobial activity against Staphylococcus aureus at 50 ug/ml by agar plate diffusion technique
Format: functional
Conditions: read-out: IZ
In short: as §3

Q: For `CSc1nc(-c2ccccc2O)c(C#N)c(=O)n1C`, which zone of inhibition at 50 µg/mL is on record?
A: 9.33 mm

Tested on: Staphylococcus aureus
Test: Antimicrobial activity against Staphylococcus aureus at 100 ug/ml by agar plate diffusion technique
Format: functional
Conditions: read-out: IZ
In short: as §3

Q: With `CSc1nc(-c2ccccc2O)c(C#N)c(=O)n1C` as the compound, how does the zone of inhibition at 100 µg/mL read?
A: 11.2 mm

Tested on: Candida albicans
Test: Antimicrobial activity against Candida albicans at 25 ug/ml by paper disc method
Format: functional
Conditions: read-out: IZ
In short: (§4)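 Paper disc method against A. niger and C. albicans, with compounds at 25, 50 and 100 µg/mL. Amphotericin-B as standard.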

Q: With `CSc1nc(-c2ccccc2O)c(C#N)c(=O)n1C` as the compound, how does the zone of inhibition at 25 µg/mL read?
A: 8.84 mm

Tested on: Candida albicans
Test: Antimicrobial activity against Candida albicans at 50 ug/ml by paper disc method
Format: functional
Conditions: read-out: IZ
In short: as §4

Q: For `CSc1nc(-c2ccccc2O)c(C#N)c(=O)n1C`, which zone of inhibition at 50 µg/mL is on record?
A: 12.6 mm

Tested on: Candida albicans
Test: Antimicrobial activity against Candida albicans at 100 ug/ml by paper disc method
Format: functional
Conditions: read-out: IZ
In short: as §4

Q: For `CSc1nc(-c2ccccc2O)c(C#N)c(=O)n1C`, which zone of inhibition at 100 µg/mL is on record?
A: 20 mm

Tested on: Aspergillus niger
Test: Antimicrobial activity against Aspergillus niger at 25 ug/ml by paper disc method
Format: functional
Conditions: read-out: IZ
In short: as §4

Q: With `CSc1nc(-c2ccccc2O)c(C#N)c(=O)n1C` as the compound, how does the zone of inhibition at 25 µg/mL read?
A: 8 mm

Tested on: Aspergillus niger
Test: Antimicrobial activity against Aspergillus niger at 50 ug/ml by paper disc method
Format: functional
Conditions: read-out: IZ
In short: as §4

Q: With `CSc1nc(-c2ccccc2O)c(C#N)c(=O)n1C` as the compound, how does the zone of inhibition at 50 µg/mL read?
A: 9.46 mm

Tested on: Aspergillus niger
Test: Antimicrobial activity against Aspergillus niger at 100 ug/ml by paper disc method
Format: functional
Conditions: read-out: IZ
In short: as §4

Q: Which zone of inhibition at 100 µg/mL does the source give for `CSc1nc(-c2ccccc2O)c(C#N)c(=O)n1C` here?
A: 15.4 mm
